Activity calls are given as the source filed them. The calls are words filed in the database; no cut-off is given here.
Assays:
[1] = Toxicity in […] assessed as induction of apoptotic cell death at 1 to 10 uM measured after 1 hr by TUNEL assay; type: cell-based; details: ins1, 10 µM; dose 1-10 µM
In short: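 INS-1 cells (RPMI, 10% FCS, 10 mM HEPES, 1 mM pyruvate, 37 °C, 5% CO2) were grown to ~70% confluency. They were pretreated 1 h with 1 or 10 μM (final DMSO 0.10%), then given vehicle or IL-1β 20 ng/mL + IFNγ 200 ng/mL for 16 h. Cells were cytospun, PFA-fixed, permeabilised, TUNEL-stained and DAPI-counterstained. Result was % TUNEL-positive nuclei from ≥3 fields per slide, 3–5 independent experiments, mean ± SEM.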

INS1 [2] = test: (§1) Protection against IL1beta/IFNgamma-induced cell death in […] cells assessed as reduction in cell death at 10 uM preincubated for 1 hr followed by IL1beta/IFNgamma addition and measured after 16 hrs by TUNEL assay relative to control; type: functional; details: Rattus norvegicus, time 17.0 hrs
In short: (§2)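 INS-1 insulinoma cells grown in RPMI (10% fetal calf serum, 2 mM glutamine, 10 mM HEPES, 1 mM pyruvate) at 37 °C, 5% CO2 to ~70% confluency. Pretreated 1 h with the hydroxy fatty acid in DMSO (final 0.10%), then IL-1β 20 ng/mL + IFNγ 200 ng/mL for 16 h. Cells were cytospun, PFA-fixed and permeabilised, then TUNEL/DAPI stained. Apoptotic cells counted as % of total, ≥3 fields per slide, 3–5 independent experiments.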

U-87 MG = test: Antiproliferative activity against human U-87 MG cells assessed as reduction in cell growth after 72 hrs by MTT assay; type: functional, cell-based; details: U-87MG ATCC
In short: (§3)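 Cells were switched after 24 h to medium containing compound, diluted from a 10 mM DMSO stock to a final 0.5% DMSO, with vehicle controls. Exposure was 72 h, then MTT (0.25 mg/mL final) for 3 h. Formazan was dissolved in DMSO and read at 570 nm minus 690 nm background. Triplicate wells were normalised to DMSO as 100%. IC50 came from dose-response curves over at least six experiments.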

Caco-2 [3] = test: Antiproliferative activity against human Caco2 cells assessed as reduction in cell growth after 72 hrs by MTT assay; type: functional, cell-based; details: Caco-2, 72 h; in short: as §3
A549 [4] = test: Antiproliferative activity against human A549 cells assessed as reduction in cell growth after 72 hrs by MTT assay; type: functional, cell-based; details: A549, 72 h; in short: as §3
INS1 [5] = test: (§4) Protection against IL1beta/IFNgamma-induced cell death in […] cells assessed as reduction in cell death at 1 uM preincubated for 1 hr followed by IL1beta/IFNgamma addition and measured after 16 hrs by TUNEL assay relative to control; type: functional; details: Rattus norvegicus, time 17.0 hrs; in short: as §2
SF-268 [6] = test: Antiproliferative activity against human SF-268 cells assessed as reduction in cell growth after 72 hrs by MTT assay; type: functional, cell-based; details: SF-268, 72 h; in short: as §3
[7] = as §1; type: functional; parameters: scale not given: the % may be the effect or the level left; details: time 17 hrs; in short: as §2
[8] = as §4; type: functional; parameters: scale not given: the % may be the effect or the level left; details: time 17 hrs; in short: as §2
SF-268 [9] = test: Antiproliferative activity against human SF-268 cells assessed as reduction in cell growth at 10 to 100 uM after 72 hrs by MTT assay; type: functional, cell-based; details: dose 10-100 µM; in short: as §3
Caco-2 [10] = test: Antiproliferative activity against human Caco2 cells assessed as reduction in cell growth at 10 to 100 uM after 72 hrs by MTT assay; type: functional, cell-based; details: dose 10-100 µM; in short: as §3
A549 [11] = test: Antiproliferative activity against human A549 cells assessed as reduction in cell growth at 10 to 100 uM after 72 hrs by MTT assay; type: functional, cell-based; details: dose 10-100 µM; in short: as §3
A549 [12] = test: Induction of apoptosis in human A549 cells assessed as increase in activated caspase-3 at 50 uM measured after 72 hrs by DAPI and immunostaining based assay; type: functional, cell-based
In short: (§5)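 A549 cells (DMEM, 4.5 g/L glucose, 10% heat-inactivated FBS) were grown on poly-L-lysine-coated coverslips and exposed to 50 μM or DMSO vehicle for 72 h. They were fixed in 4% PFA and blocked with 5% FBS/0.1% Triton X-100. Staining was rabbit anti-phospho-histone H3 or anti-cleaved caspase-3 overnight at 4 °C, then Alexa488 secondary and DAPI. Read-out was % positive nuclei over DAPI, n = 8 fields.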

A549 [13] = test: Cell cycle arrest in human A549 cells assessed as reduction in histone H3 phosphorylation at 50 uM measured after 72 hrs by DAPI and immunostaining based assay; type: functional; in short: as §5
A549 [14] = test: Reduction in STAT3 mRNA level in human A549 cells at 50 uM by RT-qPCR analysis; type: functional, cell-based
In short: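 STAT3 mRNA in DMSO- versus compound-treated A549 cells was measured by quantitative real-time RT-PCR, normalised to β-actin mRNA.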

A549 [15] = test: Reduction in total STAT3 expression in human A549 cells at 50 uM by Western blot analysis; type: functional, cell-based
In short: (§6)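 Treated and untreated A549 cells were lysed in RIPA and spun at 17,000g for 15 min at 4 °C. 35 μg protein was run on SDS-PAGE and transferred to nitrocellulose, then blocked with 5% BSA in TBS-0.1% Tween 20. Probes were anti-phospho-STAT3 (1:1000), anti-STAT3 (1:1000) and anti-β-actin (1:20,000) overnight at 4 °C, then secondary for 1.30 h. Relative protein expression was quantified.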

[16] = target: Signal transducer and activator of transcription 3 (Homo sapiens) (UniProt P40763); test: Down regulation of STAT3 phosphorylation in human A549 cells at 50 uM by Western blot analysis; type: cell-based; in short: as §6
Signal transducer and activator of transcription 3 (Homo sapiens), sequence (P40763 whole entry): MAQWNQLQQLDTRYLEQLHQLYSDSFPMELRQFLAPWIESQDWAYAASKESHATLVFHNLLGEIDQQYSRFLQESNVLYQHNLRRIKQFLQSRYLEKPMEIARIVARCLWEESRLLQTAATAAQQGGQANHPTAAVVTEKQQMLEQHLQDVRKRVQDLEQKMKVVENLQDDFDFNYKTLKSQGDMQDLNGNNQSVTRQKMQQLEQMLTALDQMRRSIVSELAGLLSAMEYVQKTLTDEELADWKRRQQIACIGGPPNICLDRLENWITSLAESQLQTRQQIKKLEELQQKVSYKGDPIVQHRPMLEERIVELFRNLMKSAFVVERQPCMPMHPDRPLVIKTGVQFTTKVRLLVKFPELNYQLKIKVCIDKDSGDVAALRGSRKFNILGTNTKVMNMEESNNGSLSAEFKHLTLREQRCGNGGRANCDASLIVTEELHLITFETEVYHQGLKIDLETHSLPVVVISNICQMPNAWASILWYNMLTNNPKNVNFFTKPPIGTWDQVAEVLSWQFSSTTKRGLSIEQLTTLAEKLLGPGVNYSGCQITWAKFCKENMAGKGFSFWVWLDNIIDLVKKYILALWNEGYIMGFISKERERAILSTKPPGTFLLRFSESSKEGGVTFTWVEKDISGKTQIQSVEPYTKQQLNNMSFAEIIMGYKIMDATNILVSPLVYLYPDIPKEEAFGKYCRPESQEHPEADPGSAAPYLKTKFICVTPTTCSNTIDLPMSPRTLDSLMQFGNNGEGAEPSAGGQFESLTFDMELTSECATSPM

| Compound | Activity [1] | Activity (U-87 MG) | IC50 (Caco-2 [3]) [µM] | IC50 (A549 [4]) [µM] | Activity (SF-268 [9]) | Activity (Caco-2 [10]) | Activity (A549 [11]) | also measured |
| --- | --- | --- | --- | --- | --- | --- | --- | --- |
| CCCCCCCCCCC[C@H](O)CCCCCC(=O)O | Non-Toxic | inactive | 50 | 50 |  |  |  | Activity (INS1 [2]): inactive; Activity (INS1 [5]): inactive; IC50 (SF-268 [6]): 47 µM |
| CCCCCCCCC[C@H](O)CCCCCCCC(=O)O | Non-Toxic |  |  |  |  |  |  | Activity [7]: 68%; Activity [8]: 40% |
| CCCCCCCCC[C@H](O)CCCCCC(=O)O |  | inactive | 50 | 55 |  |  |  |  |
| CCCCCCCCCCCCCCCCCC(=O)O |  |  |  |  | inactive | inactive | inactive |  |
| CCCCCCCCC[C@@H](O)CCCCCCCC(=O)O | Non-Toxic |  |  |  |  |  |  | Activity [7]: 73%; Activity (A549 [12]): inactive; Activity (A549 [13]): Active; Activity [8]: 40% |
| CCCCCCCCCCC[C@@H](O)CCCCCC(=O)O | Non-Toxic | inactive | 37 | 38 |  |  |  | Activity (A549 [14]): Active; Activity [7]: 95%; Activity (A549 [12]): inactive; Activity (A549 [13]): Active; Activity (A549 [15]): Active; Activity [16]: Active; Activity (INS1 [5]): inactive; IC50 (SF-268 [6]): 27 µM |
| CCCCCCCCCCCCCCCC(=O)O |  |  |  |  | inactive | inactive | inactive |  |
| CCCCCCCCCCCCCCCC(=O)OC(CCCCCCCCCCC)CCCCCC(=O)O (centres undefined) |  |  |  |  | inactive | inactive | inactive | Activity (INS1 [2]): inactive |
| CCCCCCCC/C=C\CCCCCCCC(=O)OC(CCCCCCCCC)CCCCCCCC(=O)O (centres undefined) |  |  |  |  | inactive | inactive | inactive |  |
| CCCCCCCCCCCCCCCC(=O)OC(CCCCCCCCC)CCCCCCCC(=O)O (centres undefined) |  |  |  |  | inactive | inactive | inactive |  |
| CCCCCCCCC[C@@H](O)CCCCCC(=O)O |  | inactive | 42 | 49 |  |  |  |  |
